≈ marks a conversion by molar mass, not a printed value. Calls of active or inactive are those of the source. The rule behind the calls is not given here.

The nature of data set [1]: Cmax in Sprague-Dawley rat at 5 mg/kg, po up to 24 hrs by LC-MS/MS analysis. The data set is classed as ADME, organism-based. More on the design: route oral, dose 5 mg/kg, time <=24. The settings on record: in vivo. The procedure, abridged:
(§1)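 Male SD rats (180–220 g, n = 3) received compound in ethanol/saline (5:95), either intravenously at 2 mg/kg or intragastrically at 5 mg/kg. Plasma was sampled at 0, 0.5, 1, 2, 4, 8, 12 and 24 h. Concentrations were measured by LC-MS/MS, and PK parameters were calculated from the concentration–time data.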

Data set [2] has as its system 3T3-L1. As to the kind of experiment: Activation of AMPK pathway in mouse 3T3-L1 cells assessed as increase in oxygen consumption at 1 uM after 5 to 10 mins by XF-96 cell analyzer method. The data set is classed as cell-based. To be noted: filed as activator, time 5-10 min. The procedure, abridged: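 3T3-L1 cells seeded in quintuplicate at 5000 cells/well in an XF-96 plate. Equilibrated in assay medium at 37 °C for 30 min. Baseline OCR measured over 3–5 min, then compound injected to final concentration and OCR measured at set time points. Cell number counted at end.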

Data set [3] deals with 3T3-L1. As to the kind of experiment: Inhibition of mouse 3T3-L1 cells adipocyte differentiation assessed as reduction in adipogenic cocktail-induced PPARgamma mRNA expression after 24 hrs by RT-qPCR analysis. Format: functional, cell-based. The settings on record: dose 0.01-1 µM. The essentials:
(§2)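 Confluent 3T3-L1 preadipocytes received differentiation cocktail (0.5 mM IBMX, 100 ng/mL dexamethasone, 2 µg/mL insulin) with compound (0.01–1 µM; metformin 1 mM) for 24 h. mRNA was measured by SYBR Green RT-qPCR (30 cycles), normalized to β-actin, with the differentiated control set to 1. N = 4 independent experiments.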
On the technique in general: Real-time PCR tracks product formation cycle by cycle.

Data set [4] can be described thus: Aqueous solubility in PBS buffer at pH 7.4 after 24 hrs. Format: physicochemical.
The test system of data set [5] is 3T3-L1. Briefly: Lipid lowering activity in mouse 3T3-L1 cells assessed as reduction in adipogenic cocktail-induced triglyceride levels at 1 uM incubated for 6 days by GPO-POD assay relative to control. The data set is classed as functional. More on the design: scale not given: the % may be the effect or the level left. The settings on record: time 6 day. The procedure, abridged:
(§3)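 Confluent 3T3-L1 cells were treated from day 0 in cocktail (IBMX, dexamethasone, insulin) for 3 days, then re-dosed in insulin medium for 3 more days. For dose–response, concentrations were 0–10 µM (0.01, 0.1, 0.3, 1, 3, 10). On day 6, cells were lysed in 0.2% Triton X-100 and TG was measured by GPO-POD and normalized to BCA protein as % of control. EC50 was fitted from the dose–response. N = 4.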

Data set [6] is described as follows: Intrinsic clearance in Sprague-Dawley rat liver microsomes assessed as rate constant […] up to 60 mins in presence of NADPH by LC-MS/MS analysis. Format: ADME, Microsome. The settings on record: read-out: CLH. A general note: Microsomes from liver hold many membrane-bound enzymes, among them those of drug oxidation.
The subject of data set [7] is 3T3-L1. Briefly: Lipid lowering activity in mouse 3T3-L1 cells assessed as reduction in adipogenic cocktail-induced triglyceride levels incubated for 6 days by GPO-POD assay. The settings on record: for EC50: 3T3-L1, 144 h. The data set is classed as functional, cell-based. The procedure, abridged: as §3
Data set [8] in a line: Half life in Sprague-Dawley rat liver microsomes assessed as rate constant […] up to 60 mins in presence of NADPH by LC-MS/MS analysis. The data set is classed as ADME, Microsome.
The nature of data set [9]: AUC(0 to infinity) in Sprague-Dawley rat at 5 mg/kg, po up to 24 hrs by LC-MS/MS analysis. The data set is classed as ADME, organism-based. More on the design: route oral, dose 5 mg/kg, time <=24. To be noted: in vivo. The procedure, abridged: (§4)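 Male Sprague-Dawley rats (180-220 g, n = 3) were dosed intragastrically at 5 mg/kg in ethanol/saline (5:95). Plasma was collected at 0, 30 min, 1, 2, 4, 8, 12 and 24 h post-dose and quantified by LC-MS/MS. Pharmacokinetic parameters were derived from the plasma concentration-time profile.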

Data set [10] relates to 3T3-L1. Briefly: Activation of AMPK pathway in mouse 3T3-L1 cells assessed as increase in number of mitochondria copy at 1 uM after 24 hrs in presence of compound C by mito-tracker staining based Confocal microscopic method. The essentials: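 3T3-L1 cells grown in DMEM with 10% FBS at 37 °C and 5% CO2. After treatment, cells were stained for 30 min at 37 °C in the dark with 1 µM Mito-Tracker plus Hoechst 33342 (1:1000) and imaged by confocal microscopy (excitation 633 and 405 nm). Mitochondrial copy number was also taken as the mtDNA/nDNA ratio by PCR (cytochrome C versus 18S rRNA).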

Data set [11] is described as follows: Half life in Sprague-Dawley rat at 5 mg/kg, po up to 24 hrs by LC-MS/MS analysis. The data set is classed as ADME, organism-based. To be noted: in vivo. The essentials: as §1
Data set [12] is described as follows: MRT(0 to infinity) in Sprague-Dawley rat at 5 mg/kg, po up to 24 hrs by LC-MS/MS analysis. Format: ADME, organism-based. To be noted: in vivo. The procedure, abridged: as §1
Data set [13] concerns 3T3-L1. Briefly: Inhibition of mouse 3T3-L1 cells adipocyte differentiation assessed as reduction in adipogenic cocktail-induced C/EBPbeta mRNA expression after 24 hrs by RT-qPCR analysis. The data set is classed as functional, cell-based. The settings on record: dose 0.01-1 µM. The essentials:
as §2

Data set [14] in a line: Tmax in Sprague-Dawley rat at 5 mg/kg, po up to 24 hrs by LC-MS/MS analysis. Format: ADME, organism-based. The settings on record: in vivo. The procedure, abridged:
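Male Sprague-Dawley rats (180-220 g, n = 3) were dosed intragastrically at 5 mg/kg in ethanol/saline (5:95); a separate iv arm received 2 mg/kg. Blood was drawn at 0, 30 min, 1, 2, 4, 8, 12 and 24 h and centrifuged to obtain plasma. Drug levels were measured by LC-MS/MS, and pharmacokinetic parameters were calculated from the concentration–time data.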

The nature of data set [15]: Stability in Sprague-Dawley rat liver microsomes assessed as rate constant […] up to 60 mins in presence of NADPH by LC-MS/MS analysis. Format: ADME, Microsome.
For data set [16], the target named is RAC-alpha serine/threonine-protein kinase (Mus musculus) (UniProt P31750). As to the kind of experiment: Activation of AKT in mouse C2C12 cells assessed as AKT phosphorylation at […] 308 residue at 1 uM after 6 hrs by Western blot analysis. The data set is classed as cell-based. The procedure, abridged: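 C2C12 myoblasts kept in DMEM with 10% FBS and 1% penicillin/streptomycin at 37 °C under 5% CO2.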
Chain of RAC-alpha serine/threonine-protein kinase (Mus musculus) (P31750 whole entry): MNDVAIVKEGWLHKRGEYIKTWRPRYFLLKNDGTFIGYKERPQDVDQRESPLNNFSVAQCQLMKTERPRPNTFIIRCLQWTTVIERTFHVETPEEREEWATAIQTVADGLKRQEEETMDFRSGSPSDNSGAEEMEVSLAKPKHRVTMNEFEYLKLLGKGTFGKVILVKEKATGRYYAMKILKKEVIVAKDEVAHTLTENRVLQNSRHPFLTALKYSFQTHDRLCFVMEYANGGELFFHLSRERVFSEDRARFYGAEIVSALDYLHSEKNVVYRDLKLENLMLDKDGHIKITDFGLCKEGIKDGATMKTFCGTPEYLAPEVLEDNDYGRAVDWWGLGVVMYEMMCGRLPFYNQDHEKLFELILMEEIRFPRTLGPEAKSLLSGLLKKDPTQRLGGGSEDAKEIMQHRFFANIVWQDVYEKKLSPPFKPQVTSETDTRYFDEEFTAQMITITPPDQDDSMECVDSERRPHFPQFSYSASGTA
(Immunoblotting shows a protein as a band on a membrane.)

For data set [17], the system named is 3T3-L1. Briefly: Inhibition of mouse 3T3-L1 cells adipocyte differentiation assessed as reduction in adipogenic cocktail-induced C/EBPalpha mRNA expression after 24 hrs by RT-qPCR analysis. Format: functional, cell-based. To be noted: dose 0.01-1 µM. The essentials:
as §2

In data set [18] the test system is 3T3-L1. Briefly: Inhibition of mouse 3T3-L1 cells adipocyte differentiation assessed as reduction in adipogenic cocktail-induced C/EBPdelta mRNA expression after 24 hrs by RT-qPCR analysis. The settings on record: dose 0.01-1 µM. Format: functional, cell-based. The procedure, abridged: as §2
Data set [19] relates to 3T3-L1. As to the kind of experiment: Activation of AMPK pathway in adipogenic cocktail-induced mouse 3T3-L1 cells assessed as increase in phosphorylation AMPKalpha at Thr172 residue at 0.01 to 1 uM after 24 hrs by Western blot analysis. Format: cell-based. To be noted: filed as activator, dose 0.01-1 µM. The essentials:
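Confluent 3T3-L1 pre-adipocytes exposed to adipogenic cocktail for 24 h with or without compound (0, 0.01, 0.1, 1 µM); DMSO vehicle. Lysates analysed by SDS-PAGE/Western blot for pAMPKα (Thr-172), normalized to actin, Ctrl set as 1. N = 4 independent experiments.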

A short description of data set [20]: AUC(0 to t) in Sprague-Dawley rat at 5 mg/kg, po up to 24 hrs by LC-MS/MS analysis. The settings on record: in vivo. More on the design: route oral, dose 5 mg/kg, time <=24. The data set is classed as ADME, organism-based. The essentials:
as §4

Data set [21] can be described thus: Effect on total AKT level in mouse C2C12 cells at 1 uM after 6 hrs by Western blot analysis. Format: ADME, cell-based. To be noted: c2c12, 6 h.
Data set [22] can be described thus: Oral bioavailability in Sprague-Dawley rat at 5 mg/kg up to 24 hrs by LC-MS/MS analysis. The settings on record: in vivo. The data set is classed as ADME, organism-based. The essentials: as §1

The compound `CN(C)CCCNc1nc(-c2[nH]c3ccccc3c2C=O)nc2ccccc12` displayed a Cmax in [1] of 23.8 ng/mL. In addition, the outcome in the data set on 3T3-L1 [2] and with 3T3-L1 [19] was Active. Further, the inhibition result with 3T3-L1 [3], in the data set on 3T3-L1 [13], in the data set on 3T3-L1 [17] and in the data set on 3T3-L1 [18] was “Dose-dependent effect” throughout. Also, in [4], the concentration in solution (solubility at 24 h) came to 41.1 µg/mL (≈ 110 µM). The Activity in the data set on 3T3-L1 [5] is 79.2%; in data set [21], “Non-Toxic”. Also, in [6], the microsomal CLint came to 6.3 µL/min/mg. Also, in the data set with 3T3-L1 [7], the EC50 worked out at 91 nM. The half-life in data set [8] was 2.18 h; in data set [11], 5.1 h. This compound displayed an AUC(0-inf) in [9] of 294 ng·h/mL. Further, the outcome (in the data set with 3T3-L1 [10]; in [16]) was inactive. The compound further yielded an MRT inf in data set [12] of 9.62 h. Besides, the Tmax in data set [14] was determined as 4.7 h. The k el at 1 h in data set [15] was 8.83e-05 s⁻¹. This compound showed an area under the curve AUC(0-t) at 24 h in [20] of 247 ng·h/mL. Moreover, the bioavailability in data set [22] is 43.8%.
With `COc1ccc2[nH]c(-c3nc(NCCCCN4CCCC4)c4ccccc4n3)c(C=O)c2c1`, the Cmax in [1] came to 37.1 ng/mL. Further, the outcome in the data set on 3T3-L1 [2] and with 3T3-L1 [19] was Active. In addition, the inhibition result in the data set with 3T3-L1 [3], in the data set on 3T3-L1 [13], with 3T3-L1 [17] and with 3T3-L1 [18] was “Dose-dependent effect” throughout. Also, in data set [4], the concentration in solution (solubility at 24 h) was 73.3 µg/mL (≈ 165 µM). The Activity result with 3T3-L1 [5] is “>=50%”; in the data set with 3T3-L1 [7] (dose 1-5 µM, time 6.0 day), “Dose-dependent effect”; in data set [21] it was “Non-Toxic”. For the same compound, in data set [6], the microsomal CLint was 3.7 µL/min/mg. Also, the EC50 with 3T3-L1 [7] was 33 nM. Further, the half-life in data set [8] is 3.12 h; in data set [11], 4.2 h. The compound further came in with an AUC(0-inf) in data set [9] of 384 ng·h/mL. Further, the outcome (in the data set on 3T3-L1 [10]; in [16]) was inactive. In addition, the MRT inf in data set [12] stood at 7.5 h. Moreover, the Tmax in data set [14] was 4 h. The k el at 1 h in [15] is 6.17e-05 s⁻¹. The AUC(0-t) at 24 h in [20] turned out to be 374 ng·h/mL. Also, the bioavailability in data set [22] turned out to be 48.6%.

A word on the Cmax: it is the maximum level reached in the sampled fluid or tissue. As usually defined, the solubility is the dissolved amount per volume that the medium holds. Usually EC50 stands for the concentration at which the effect is half-maximal. In general, half-life refers to the time in which the quantity being followed falls by half. Broadly, the AUC(0-inf) is total exposure, with the tail of the curve extrapolated. As usually defined, the MRT inf is the average time that molecules of a dose stay in the body. For orientation: Tmax means the time from dosing to the highest level. For orientation: AUC(0-t) means the area under the concentration-time curve up to a stated or last time point. By bioavailability is commonly meant dose-corrected exposure relative to a reference, in per cent.
